ChEMBL document CHEMBL4411280, “Synthesis, structure activity relationship and in vitro anti-influenza virus activity of novel polyphenol-pentacyclic triterpene conjugates” (Eur J Med Chem, 2019)
pIC50, pKd: −log10 of the molar value. Active and inactive are the calls of the source. The rule behind the calls is not given here.

Key:
[1] = molecular target: Hemagglutinin (Influenza A virus (A/Puerto Rico/8/1934(H1N1)), UniProt P03452); test: Binding affinity to recombinant Influenza A virus (A/California/04/2009 (H1N1)) hemagglutinin by SPR assay
Hemagglutinin (Influenza A virus (A/Puerto Rico/8/1934(H1N1)), UniProt P03452), sequence (P03452 whole entry): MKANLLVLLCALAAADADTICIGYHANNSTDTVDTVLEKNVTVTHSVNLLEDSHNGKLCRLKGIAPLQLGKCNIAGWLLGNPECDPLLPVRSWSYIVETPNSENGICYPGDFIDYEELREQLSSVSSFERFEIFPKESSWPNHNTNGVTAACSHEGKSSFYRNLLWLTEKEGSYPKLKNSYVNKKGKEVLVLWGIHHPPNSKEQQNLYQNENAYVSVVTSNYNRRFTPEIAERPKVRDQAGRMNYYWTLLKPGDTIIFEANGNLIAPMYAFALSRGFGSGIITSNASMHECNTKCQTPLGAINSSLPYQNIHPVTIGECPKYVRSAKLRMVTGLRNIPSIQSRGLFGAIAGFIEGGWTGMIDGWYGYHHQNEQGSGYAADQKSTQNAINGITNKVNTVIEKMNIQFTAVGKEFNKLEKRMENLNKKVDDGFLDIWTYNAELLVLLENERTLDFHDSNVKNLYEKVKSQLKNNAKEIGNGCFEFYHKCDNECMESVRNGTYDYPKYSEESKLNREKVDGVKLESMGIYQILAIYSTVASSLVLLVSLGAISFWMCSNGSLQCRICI
How it was run: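 HA immobilised on the sensor chip to about 16,000 RU. Compounds injected as analytes at various concentrations in PBS-P running buffer (10 mM phosphate, 2.7 mM KCl, 137 mM NaCl, 0.05% P20, […]), with 60 s contact and 60 s dissociation. KD determined.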

MDCK = test: Cytotoxicity against MDCK cells at 50 uM after 40 hrs by CellTiter-Glo assay; type: cell-based, Canis lupus familiaris; details: dog
How it was run: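 Single-concentration toxicity screen at 50 μM final on MDCK cells for 40 h, read by CellTiter-Glo. 0.5% DMSO final as negative control. Triplicate experiments, standard deviations shown.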

Influenza A virus [2] = test: Antiviral activity against Influenza A virus A/WSN/33/H1N1 infected in MDCK cells assessed as reduction in virus-induced cytopathic effect at 50 uM after 40 hrs by CellTiter-Glo assay; type: functional, organism-based
How it was run: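 Single-concentration screen at 50 μM final. MDCK cells infected with A/WSN/33 (H1N1) at MOI 0.1 in DMEM/1% FBS with TPCK-trypsin for 40 h, viability by CellTiter-Glo. 0.5% DMSO final as negative control, oseltamivir as positive control. Triplicate experiments, standard deviations shown.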

Influenza A virus [3] = test: Antiviral activity against Influenza A virus A/WSN/33/H1N1 infected in MDCK cells assessed as reduction in virus-induced cytopathic effect after 40 hrs by CellTiter-Glo assay; type: functional, organism-based; details: A/WSN/33/H1N1, MDCK
How it was run: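 MDCK cells seeded overnight, infected with influenza A/WSN/33 (H1N1) at MOI 0.1. Kept in DMEM with 1% FBS, test compound, TPCK-treated trypsin and 1% final DMSO for 40 h. Cell viability read by CellTiter-Glo luminescence. IC50 taken from dose-response.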

[4] = Cytotoxicity against MDCK cells after 40 hrs by CellTiter-Glo assay; type: cell-based, Canis lupus familiaris; details: dog
How it was run: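 MDCK cells grown overnight in medium with 1% FBS, then exposed to increasing compound concentrations for 40 h. Viability measured by CellTiter-Glo luminescence, and CC50 derived from it.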

[5] = molecular target: Hemagglutinin (Influenza A virus) (UniProt B4URE7); test: Inhibition of Influenza A virus A/WSN/33/H1N1 HA-mediated hemagglutination of chicken RBC measured after 30 mins
Hemagglutinin (Influenza A virus), sequence (B4URE7 as listed by the source): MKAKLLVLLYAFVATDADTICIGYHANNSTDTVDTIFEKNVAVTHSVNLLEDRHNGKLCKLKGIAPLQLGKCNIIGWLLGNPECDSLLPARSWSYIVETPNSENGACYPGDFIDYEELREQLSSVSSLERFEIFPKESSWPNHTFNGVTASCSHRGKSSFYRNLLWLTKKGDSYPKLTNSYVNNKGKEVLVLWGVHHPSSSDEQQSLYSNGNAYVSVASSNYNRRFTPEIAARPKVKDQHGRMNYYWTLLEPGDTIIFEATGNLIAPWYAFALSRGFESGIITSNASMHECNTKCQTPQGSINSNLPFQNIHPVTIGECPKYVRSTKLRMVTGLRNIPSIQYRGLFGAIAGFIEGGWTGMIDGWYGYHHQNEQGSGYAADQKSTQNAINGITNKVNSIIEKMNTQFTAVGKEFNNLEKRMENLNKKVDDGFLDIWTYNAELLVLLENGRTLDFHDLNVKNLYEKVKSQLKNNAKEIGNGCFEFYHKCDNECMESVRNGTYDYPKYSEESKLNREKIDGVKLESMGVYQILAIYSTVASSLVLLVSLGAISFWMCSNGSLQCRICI
How it was run: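 Compound serially diluted 3-fold in saline and mixed with an equal volume of A/WSN/33 virus (2 HA units). Freshly prepared chicken RBCs (1% v/v in saline) added. Incubated 30 min at room temperature, then agglutination scored visually. PBS as negative control, anti-HA antibody tested in parallel.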

Row | SMILES | pKd [1] | Activity (MDCK) | Activity (Influenza A virus [2]) | pIC50 (Influenza A virus [3]) | CC50 at 40 h [4] [µM] | inhibition [5]
1 | C[C@H]1[C@H](C)CC[C@]2(C(=O)O)CC[C@]3(C)C(=CC[C@@H]4[C@@]5(C)CC[C@H](O)C(C)(C)[C@@H]5CC[C@]43C)[C@H]12 [URSOLIC ACID] | 4.33 |  |  |  |  | 
2 | C=C(C)[C@@H]1CC[C@]2(C(=O)NCCNC(=O)c3ccccc3O)CC[C@]3(C)[C@H](CC[C@@H]4[C@@]5(C)CC[C@H](O)C(C)(C)[C@@H]5CC[C@]43C)[C@@H]12 |  | Non-Toxic | Active | 5.02 | > 100 | 
3 | C=C(C)[C@@H]1CC[C@]2(C(=O)NCCNC(=O)/C=C/c3ccc(O)cc3)CC[C@]3(C)[C@H](CC[C@@H]4[C@@]5(C)CC[C@H](O)C(C)(C)[C@@H]5CC[C@]43C)[C@@H]12 |  | Non-Toxic | Active | 4.80 | > 100 | 
4 | C[C@H]1[C@H](C)CC[C@]2(C(=O)NCCNC(=O)c3ccccc3O)CC[C@]3(C)C(=CC[C@@H]4[C@@]5(C)CC[C@H](O)C(C)(C)[C@@H]5CC[C@]43C)[C@H]12 | 4.81 | Non-Toxic | Active | 5.24 | > 100 | Dose-dependent effect
5 | CC1(C)CC[C@]2(C(=O)NCCNC(=O)c3ccccc3O)CC[C@]3(C)C(=CC[C@@H]4[C@@]5(C)CC[C@H](O)C(C)(C)[C@@H]5CC[C@]43C)[C@@H]2C1 | 4.44 | Non-Toxic | Active | 5.12 | > 100 | 
